A short description of data set [1]: pKA value was determined; Experiment 1. Format: physicochemical.
Data set [2] in a line: pKA value was determined; Experiment 2. It is filed as physicochemical.
The target in data set [3] is GABA-A receptor; anion channel. Nature of the data set: Inhibition of [3H]GABA binding to Gamma-aminobutyric acid receptor of rat brain synaptosomal membranes. Format: cell membranes, Membrane. The method, boiled down:
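Rat brain synaptic membranes (0.8–1.2 mg protein) were incubated in triplicate for 5 min at 4 °C in 0.05 M Tris-citrate pH 7.1 with 5 nM [3H]GABA, plus 1 mM GABA or 100 µM test agent. Protein was measured by Lowry.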

A further data set addresses GABA transporter (Rattus norvegicus, UniProt P31647+P23978+P31646+P48056). Description: Inhibition of high affinity neuronal GABA uptake by synaptosomes of rat brain membrane. It is filed as functional, subcellular.

The structures appear in SMILES notation. Where only a bound is given, the exact number is not on record here.

The term pKa denotes the negative logarithm of the acid dissociation constant. As usually defined, the IC50 is the concentration that gives 50% inhibition. Lower therefore signals inhibition by little substance. Consider `O=C(O)[C@H]1CNC[C@@H](O)C1`, for which the pKa in data set [1] came to 3.5; in data set [2] it was 8.9. The 50% inhibitory concentration (IC50) in data set [3] is more than 100 µM; on GABA transporter, 173 µM.

On to `O=C(O)[C@@H]1CCNC[C@@H]1O`, for which the pKa in data set [1] worked out at 3.7; in data set [2] it was 10. Also, the IC50 was 12 µM in data set [3] and more than 300 µM at GABA transporter.

Take `O=C(O)[C@H]1CNCC[C@@H]1O`: the pKa amounted to 3.1 in data set [1] and 9.4 in data set [2]. Further, the IC50 is more than 100 µM in data set [3] and 203 µM against GABA transporter.

For `O=C(O)[C@@H]1CCNC[C@H]1O`, the pKa amounted to 3.6 in data set [1] and 9.3 in data set [2]. Also, the IC50 was 43 µM in data set [3] and more than 300 µM at GABA transporter.

For the compound `O=C(O)[C@H]1CNCC[C@H]1O`, the results for the pKa in data set [1] and in data set [2] were 3.4 and 10, respectively. The IC50 in data set [3] is more than 100 µM; against GABA transporter, 11 µM.

On to `CC(=O)N[C@@H]1CCNC[C@@H]1C(=O)O`, for which the pKa came out at 3.2 in data set [1] and 9.7 in data set [2]. Moreover, the IC50 in data set [3] was more than 100 µM; against GABA transporter, more than 300 µM.

With `CC(=O)N[C@@H]1CNC[C@H](C(=O)O)C1`, the pKa in data set [1] was found to be 3; in data set [2], 8.6. The IC50 in data set [3] was more than 100 µM; at GABA transporter, 240 µM.

With `NCCCC(=O)O` [GAMMA-AMINOBUTYRIC ACID], the pKa in data set [1] worked out at 4; in data set [2] it was 10.7.

Consider `O=C(O)C1CCNCC1` [ISONIPECOTIC ACID], for which the pKa in data set [1] is 3.8; in data set [2], 10.5. In addition, the IC50 is 0.33 µM in data set [3] and more than 300 µM on GABA transporter.

Consider `O=C(O)C1CCCNC1` (configuration not stated) [NIPECOTIC ACID], for which the pKa in data set [1] is 3.9; in data set [2], 10.3. In data set [3], this compound had an IC50 of more than 100 µM.
